Calls of active or inactive are those of the source. The calls are words filed in the database; no cut-off is given here.
Experiments:
[1] = tested on: CAL-51; assay: Cytotoxicity against human CAL51 cells assessed as reduction in cell viability after 3 days by CellTiter-Glo assay; format: functional, cell-based; conditions: CAL-51, 72 h
[2] = tested on: BT-474; assay: Cytotoxicity against human BT474 cells assessed as reduction in cell viability after 3 days by CellTiter-Glo assay; format: cell-based; conditions: BT-474, 72 h
[3] = Metabolic stability in rat liver S9 fraction assessed as percent of compound remaining after 60 mins; format: ADME, tissue-based; conditions: read-out: Stability
[4] = Metabolic stability in human liver S9 fraction assessed as percent of compound remaining after 60 mins; format: ADME, tissue-based; conditions: read-out: Stability
[5] = Clearance in rat at 2 mg/kg, iv; format: ADME, organism-based; conditions: in vivo
[6] = Volume of distribution at steady state in rat at 2 mg/kg, iv; format: ADME, organism-based; conditions: in vivo, read-out: Vdss
[7] = Mean residence time in rat at 2 mg/kg, iv; format: ADME, organism-based; conditions: in vivo
[8] = Clearance in SCID mouse at 10 mg/kg, iv; format: ADME, organism-based; conditions: in vivo
[9] = Mean residence time in SCID mouse at 10 mg/kg, iv; format: ADME, organism-based; conditions: in vivo
[10] = tested on: Mus musculus; assay: Toxicity in SCID mouse xenografted with human CAL51 cells assessed as loss in body weight at 5 mg/kg, iv administered every 4 days for 16 days relative to control; format: organism-based; conditions: in vivo
[11] = tested on: CAL-51; assay: Antiproliferative activity against human CAL51 cells xenografted in SCID mouse assessed as tumor growth inhibition at 5 mg/kg, iv administered every 4 days for 16 days; format: functional, organism-based
Outline: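 Mice bearing tumors of about 125 mm3 randomized (n = 8−10/group) and given compound intravenously at the listed doses and schedules. Tumors measured twice weekly by digital caliper on long and short axes; volume = width² × length/2.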

Row | Compound | remaining at 1 h [3] [%] | IC50 [1] [nM] | IC50 [2] [nM] | also measured
1 | CNC(=O)c1ccc(Nc2nc(O)c3c(-c4ccc5nc(C)oc5c4)c[nH]c3n2)c(OC)c1 | – | 10000 | 10000 | –
2 | CNC(=O)c1ccc(Nc2nc(OC3CCC3)c3c(-c4ccc5nc(C)oc5c4)c[nH]c3n2)c(OC)c1 | – | 47 | 10000 | –
3 | CNC(=O)c1ccc(Nc2nc(O[C@H]3CC[C@](C)(O)CC3)c3c(-c4ccc5nc(C)oc5c4)c[nH]c3n2)c(OC)c1 | – | 15 | 893 | –
4 | COc1cc(C(=O)N(C)C)ccc1Nc1nc(OC2CCCC2)c2c(-c3ccc4nc(C)oc4c3)c[nH]c2n1 | – | 113 | 8310 | –
5 | COc1cc(C(=O)N2CCN(C)CC2)ccc1Nc1nc(OC2CCCC2)c2c(-c3ccc4nc(C)oc4c3)c[nH]c2n1 | – | 37 | 3210 | –
6 | CC(=O)O[C@@]12CO[C@@H]1C[C@H](O)[C@@]1(C)C(=O)[C@H](O)C3=C(C)[C@@H](OC(=O)[C@H](O)[C@@H](NC(=O)OC(C)(C)C)c4ccccc4)C[C@@](O)([C@@H](OC(=O)c4ccccc4)[C@H]21)C3(C)C [DOCETAXEL ANHYDROUS] | – | – | – | Activity [10]: 20%; TGI [11]: Active
7 | CNC(=O)c1ccc(Nc2nc(OC3COC3)c3c(-c4ccc5nc(C)oc5c4)c[nH]c3n2)c(OC)c1 | – | 8 | 243 | –
8 | CNC(=O)c1ccc(Nc2nc(OCCOC)c3c(-c4ccc5nc(C)oc5c4)c[nH]c3n2)c(OC)c1 | – | 147 | 3760 | –
9 | COc1cc(C(=O)NCC(C)(C)O)ccc1Nc1nc(OC2CCCC2)c2c(-c3ccc4nc(C)oc4c3)c[nH]c2n1 | – | 61 | 10000 | –
10 | COc1cc(C(=O)NC(C)(C)CO)ccc1Nc1nc(OC2CCCC2)c2c(-c3ccc4nc(C)oc4c3)c[nH]c2n1 | – | 109 | 6090 | –
11 | CNC(=O)c1ccc(Nc2nc(OCCO)c3c(-c4ccc5nc(C)oc5c4)c[nH]c3n2)c(OC)c1 | – | 56 | 694 | –
12 | COc1ccccc1Nc1nc(OC2CCCC2)c2c(-c3ccc4nc(C)oc4c3)c[nH]c2n1 | – | 771 | 10000 | –
13 | CNC(=O)c1ccc(Nc2nc(OC3CCCC3)c3c(-c4ccc5nc(C)oc5c4)c[nH]c3n2)c(C)c1 | – | 349 | 9610 | –
14 | COc1cc(C(=O)N2CCOCC2)ccc1Nc1nc(OC2CCCC2)c2c(-c3ccc4nc(C)oc4c3)c[nH]c2n1 | – | 351 | 6390 | –
15 | CNC(=O)c1ccc(Nc2nc(OC3CCCC3)c3c(-c4cccc(O)c4)c[nH]c3n2)c(OC)c1 | – | 71 | 10000 | –

Continued, in another order:

Row | remaining at 1 h [3] [%] | Compound | IC50 [1] [nM] | IC50 [2] [nM] | also measured
16 | 86 | CNC(=O)c1ccc(Nc2nc(OC3CCCC3)c3c(-c4ccccc4)c[nH]c3n2)c(OC)c1 | 496 | 10000 | –
17 | 18 | CNC(=O)c1ccc(Nc2nc(OC3CCCC3)c3c(-c4ccc(CO)cc4)c[nH]c3n2)c(OC)c1 | 89 | 10000 | –
18 | 76 | CNC(=O)c1ccc(Nc2nc(OC3CCCC3)c3c(-c4ccc(OC)cc4)c[nH]c3n2)c(OC)c1 | 491 | 10000 | –
19 | 91 | COc1cc(C(=O)NC2COC2)ccc1Nc1nc(OC2CCCC2)c2c(-c3ccc4nc(C)oc4c3)c[nH]c2n1 | 123 | 10000 | remaining at 1 h [4]: 79%; clearance [5]: 13 mL/min/kg; Vd [6]: 3.7 L/kg; MRT [7]: 4.7 h; clearance [8]: 14.3 mL/min/kg; MRT [9]: 1.4 h
20 | 46 | CNC(=O)c1ccc(Nc2nc(OC3CCCC3)c3c(-c4ccc5nc[nH]c5c4)c[nH]c3n2)c(OC)c1 | 17 | 158 | –
21 | 53 | CNC(=O)c1ccc(Nc2nc(OC3CCCC3)c3c(-c4cc[nH]n4)c[nH]c3n2)c(OC)c1 | 460 | 10000 | –
22 | 75 | CNC(=O)c1ccc(Nc2nc(OC3CCOCC3)c3c(-c4ccc5nc(C)oc5c4)c[nH]c3n2)c(OC)c1 | 20 | 10000 | remaining at 1 h [4]: 70%; clearance [5]: 22.6 mL/min/kg; Vd [6]: 3.8 L/kg; MRT [7]: 2.9 h; clearance [8]: 67.6 mL/min/kg; MRT [9]: 1.8 h
23 | 59 | CNC(=O)c1ccc(Nc2nc(OC3CCCC3)c3c(-c4cccnc4)c[nH]c3n2)c(OC)c1 | 79 | 10000 | –
24 | 1 | CNC(=O)c1ccc(Nc2nc(OC3CCCC3)c3c(-c4ccc(O)cc4)c[nH]c3n2)c(OC)c1 | 13 | 3320 | –
25 | 69 | CNC(=O)c1ccc(Nc2nc(OC(C)C)c3c(-c4ccc5nc(C)oc5c4)c[nH]c3n2)c(OC)c1 | 40 | 946 | remaining at 1 h [4]: 78%; clearance [5]: 33.9 mL/min/kg; Vd [6]: 7.2 L/kg; MRT [7]: 3.5 h; clearance [8]: 7.71 mL/min/kg; MRT [9]: 4.8 h
26 | 62 | CNC(=O)c1ccc(Nc2nc(O[C@H]3CCOC3)c3c(-c4ccc5nc(C)oc5c4)c[nH]c3n2)c(OC)c1 | 17 | 3760 | remaining at 1 h [4]: 62%; clearance [5]: 27.4 mL/min/kg; Vd [6]: 1.6 L/kg; MRT [7]: 1 h; clearance [8]: 19.1 mL/min/kg; MRT [9]: 0.73 h
27 | 86 | CNC(=O)c1ccc(Nc2nc(OC3CCCC3)c3c(-c4ccc5oc(C)nc5c4)c[nH]c3n2)c(OC)c1 | 642 | 10000 | –
28 | 83 | CNC(=O)c1ccc(Nc2nc(OC3CCCC3)c3c(-c4ccncc4)c[nH]c3n2)c(OC)c1 | 17 | 10000 | –
29 | 85 | CNC(=O)c1ccc(Nc2nc(OC3CCCC3)c3c(-c4ccc5cn[nH]c5c4)c[nH]c3n2)c(OC)c1 | 338 | 10000 | –
30 | 76 | CNC(=O)c1ccc(Nc2nc(O[C@H]3CC[C@@](C)(O)CC3)c3c(-c4ccc5nc(C)oc5c4)c[nH]c3n2)c(OC)c1 | 8 | 10000 | remaining at 1 h [4]: 65%; clearance [5]: 17.6 mL/min/kg; Vd [6]: 2.9 L/kg; MRT [7]: 2.9 h; clearance [8]: 52.2 mL/min/kg; MRT [9]: 1 h
31 | 54 | CNC(=O)c1ccc(Nc2nc(OC3CCCC3)c3c(-c4cccc(CO)c4)c[nH]c3n2)c(OC)c1 | 30 | 9990 | –
32 | 36 | CNC(=O)c1ccc(Nc2nc(OC3CCCC3)c3c(-c4cn[nH]c4)c[nH]c3n2)c(OC)c1 | 9 | 8120 | –
33 | 64 | CNC(=O)c1ccc(Nc2nc(OC3CCCC3)c3c(-c4ccc(-c5ncc[nH]5)cc4)c[nH]c3n2)c(OC)c1 | 8 | 1730 | –
34 | 84 | CNC(=O)c1ccc(Nc2nc(OC3CCCC3)c3c(-c4ccc(-c5nnc[nH]5)cc4)c[nH]c3n2)c(OC)c1 | 77 | 4860 | –
35 | 84 | CNC(=O)c1ccc(Nc2nc(OC3CCCC3)c3c(-c4ccc(-c5ccn[nH]5)cc4)c[nH]c3n2)c(OC)c1 | 61 | 10000 | –

From ChEMBL document CHEMBL4028873, “The Discovery of a Dual TTK Protein Kinase/CDC2-Like Kinase (CLK2) Inhibitor for the Treatment of Triple Negative Breast Cancer Initiated from a Phenotypic Screen” (J Med Chem, 2017)
